The structures appear in SMILES notation. ≈ marks a conversion by molar mass, not a printed value. Calls of active or inactive are those of the source. The calls are words filed in the database; no cut-off is given here.

The text below walks through data of ChEMBL document CHEMBL5113395, “Azetidin-2-one-based small molecules as dual hHDAC6/HDAC8 inhibitors: Investigation of their mechanism of action and impact of dual inhibition profile on cell viability” (Eur J Med Chem, 2022).

One data set has as its target Histone deacetylase 1 (Homo sapiens, UniProt Q13547). In words: Inhibition of recombinant human full length C-terminal FLAG/His-tagged HDAC1 expressed in Sf9 insect cells using ZMAL (Z-(Ac)Lys-AMC as substrate measured after 90 mins by fluorescence plate reader analysis.
For a further data set, the target named is T1, Histone deacetylase 8 (Homo sapiens, UniProt Q9BY41).
T1 sequence (Q9BY41 whole entry): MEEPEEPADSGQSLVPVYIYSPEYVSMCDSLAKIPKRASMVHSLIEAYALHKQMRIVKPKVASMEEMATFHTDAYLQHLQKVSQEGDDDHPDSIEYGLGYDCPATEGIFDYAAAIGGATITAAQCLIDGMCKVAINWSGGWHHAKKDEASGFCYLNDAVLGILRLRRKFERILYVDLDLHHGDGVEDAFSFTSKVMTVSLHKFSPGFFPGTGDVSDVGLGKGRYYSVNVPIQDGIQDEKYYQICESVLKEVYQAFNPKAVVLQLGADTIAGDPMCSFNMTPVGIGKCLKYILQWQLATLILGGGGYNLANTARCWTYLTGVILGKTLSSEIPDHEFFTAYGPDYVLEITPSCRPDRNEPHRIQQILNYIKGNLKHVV
In words: Inhibition of recombinant human HDAC8 using FLUOR DE LYS as substrate preincubated for 15 mins followed by substrate addition measured after 1 hrs by fluorescence plate reader analysis. Put shortly: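 Kit recombinant human HDAC8 (0.45 U/reaction) was preincubated 15 min with compound (0.5% DMSO; DMSO-only control). Fluor de Lys substrate was then added at 50 µM final and the reaction ran 1 h at 30 °C. It was quenched with 2 µM TSA in Developer II for a further 1 h at 30 °C, and fluorescence read at ex 370/em 450 nm. IC50 came from nonlinear dose–response fitting.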

For data set [1], the species on record is Homo sapiens. In words: Selectivity index, ratio of IC50 for inhibition of recombinant human full length N-terminal GST-tagged HDAC6 expressed in Sf9 cells to IC50 for inhibition of recombinant human HDAC8. Put shortly: (§1)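 HDAC1 and HDAC6 IC50 values from the ZMAL fluorogenic assay: 37 °C for 90 min, then trypsin/TSA development, read at ex 390/em 460 nm. HDAC8 IC50 from the kit enzyme (0.45 U/reaction), 0.5% DMSO, 15 min preincubation with compound, 50 μM Fluor de Lys substrate, 1 h at 30 °C. HDAC8 reaction quenched with TSA (2 μM) in developer, 1 h, read at ex 370/em 450 nm, IC50 by nonlinear regression. Ratio of IC50s.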

For data set [2], the species on record is Homo sapiens. In words: Selectivity index, ratio of IC50 for inhibition of recombinant human full length C-terminal FLAG/His-tagged HDAC1 expressed in Sf9 insect cells to IC50 for inhibition recombinant human HDAC8. Put shortly:
as §1

Data set [3] deals with T2, Histone deacetylase 8 (Homo sapiens) (UniProt Q9BY41).
T2 sequence (whole entry): T1 sequence (Q9BY41 whole entry)
The experiment in a line: Inhibition of HDAC8 in human HCT-116 cells assessed as increase in acetylation level of SMC3 at 10 uM measured after 24 hrs by Western blot analysis. The format is cell-based. In outline: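 HCT116 or U937 cells were treated at 10 µM for 24–48 h and lysed in NP40 buffer with protease/phosphatase inhibitors. 50 µg protein was resolved by SDS-PAGE and probed with anti-acetyl-SMC3 (Lys105/106, 1:1000), normalized to GAPDH (1:3000). PCI served as positive control, and band intensities were semi-quantified by densitometry.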

The next data set relates to HCT-116. The experiment in a line: Antiproliferation activity against human HCT-116 cells assessed as reduction in cell viability at 5 to 50 uM measured after 48 hrs by MTT assay. In kind it is functional, cell-based. To be noted: dose 5-50 µM. In outline: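 HCT116 cells in DMEM with 10% heat-inactivated FBS were seeded at 3×10^4 cells/well and treated in triplicate at 1, 5, 10 and 50 µM for 24 and 48 h. MTT at 0.5 mg/mL was added for 3 h, formazan was dissolved in DMSO, and absorbance was read at 570 nm.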
Background: Tetrazolium assays rely on reduction of a dye to a coloured formazan, in cell work by metabolically active cells.

The next data set has as its system U-937. In words: Antiproliferation activity against human U-937 cells assessed as reduction in cell viability at 5 to 50 uM measured after 48 hrs by CCK-8 assay. The format is functional, cell-based. The conditions noted are these: dose 5-50 µM. Put shortly:
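U937 cells were exposed in triplicate to 1, 5, 10 and 50 µM for 24 and 48 h. CCK-8 (WST-8) reagent was then added, with 3 h further incubation at 37 °C, and absorbance was read at 450 nm to give viability.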

Data set [4] is described as follows: Solubility of compound in PBS at pH 7.4 measured after 24 hrs by HPLC/UV/DAD analysis. In kind it is physicochemical. In outline:
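10 mM DMSO stock diluted to 250 μM (2.5% DMSO) in 50 mM aqueous PBS pH 7.4. Standard prepared in MeCN/water 60:40. Sealed and shaken 24 h at 25 °C, PTFE-filtered and diluted 1:2 in buffer. Quantified by HPLC/UV/DAD at 254 nm against the 250 μM standard. Triplicate, averaged.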

Data set [5] is described as follows: Chemical stability of compound in PBS at pH 7.4 measured after 24 hrs by HPLC/UV/DAD analysis. In kind it is physicochemical. The conditions noted are these: read-out: Stability. In outline:
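DMSO stock (10 mM) was diluted to 250 µM (2.5% DMSO) in 50 mM PBS, pH 7.4, and kept 24 h at 25 °C with shaking. Peak area at 24 h versus T0 was measured by HPLC/UV/DAD at 254 nm, in triplicate. Stress tests used a methanol solution heated at 40 °C for 24 h, or 24 h under UV 254 nm.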

Data set [6] in a line: Metabolic stability in mouse liver microsome assessed as intrinsic clearance at 5 uM measured per mg protein in presence of NADPH incubated up to 60 mins by HPLC analysis. In kind it is ADME. To be noted: microsomes, 1 h. In outline:
(§2)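 Compound (in MeCN) at 5 μM incubated at 37 °C in 100 mM phosphate buffer pH 7.4 with 0.5 mg/mL liver microsomal protein (rat, mouse or human). CYP reactions started with NADPH-generating system (2 mM NADPH, glucose-6-phosphate, G6P dehydrogenase, MgCl2). Stopped with MeCN at intervals over 0–60 min. Remaining parent quantified by HPLC-UV at 254 nm. Ln % recovery vs time fitted to first-order decay. Triplicate incubations.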
A general note: Microsomes from liver hold many membrane-bound enzymes, among them those of drug oxidation.

Data set [7] is described as follows: Metabolic stability in rat liver microsome assessed as half life at 5 uM in presence of NADPH incubated up to 60 mins by HPLC analysis. To be noted: liver microsomes. The format is ADME. In outline: as §2
Data set [8] can be described thus: Metabolic stability in rat liver microsome assessed as intrinsic clearance at 5 uM measured per mg protein in presence of NADPH incubated up to 60 mins by HPLC analysis. In kind it is ADME. The conditions noted are these: microsomes, 1 h. Put shortly: as §2
The subject of data set [9] is Danio rerio. In words: In vivo inhibition of HDAC8 in zebrafish AB embryos assessed as increase in acetylation level of alpha-tubulin at 20 to 75 uM measured after 24 hrs by Western blot analysis. The format is functional, organism-based. The conditions noted are these: dose 20-75 µM. (In western blotting, separated proteins are transferred to a membrane and probed.)

The nature of data set [10]: Toxicity in zebrafish AB embryos assessed as tolerance at 25 to 75 uM measured after 24 hrs. The conditions noted are these: Danio rerio, in vivo.
The subject of data set [11] is Danio rerio. The experiment in a line: In vivo inhibition of HDAC6 in zebrafish AB embryos assessed as increase in acetylation level of alpha-tubulin at 25 to 75 uM measured after 24 hrs by Western blot analysis. The conditions noted are these: dose 25-75 µM.

Histone deacetylase 1, sequence (Q13547 whole entry): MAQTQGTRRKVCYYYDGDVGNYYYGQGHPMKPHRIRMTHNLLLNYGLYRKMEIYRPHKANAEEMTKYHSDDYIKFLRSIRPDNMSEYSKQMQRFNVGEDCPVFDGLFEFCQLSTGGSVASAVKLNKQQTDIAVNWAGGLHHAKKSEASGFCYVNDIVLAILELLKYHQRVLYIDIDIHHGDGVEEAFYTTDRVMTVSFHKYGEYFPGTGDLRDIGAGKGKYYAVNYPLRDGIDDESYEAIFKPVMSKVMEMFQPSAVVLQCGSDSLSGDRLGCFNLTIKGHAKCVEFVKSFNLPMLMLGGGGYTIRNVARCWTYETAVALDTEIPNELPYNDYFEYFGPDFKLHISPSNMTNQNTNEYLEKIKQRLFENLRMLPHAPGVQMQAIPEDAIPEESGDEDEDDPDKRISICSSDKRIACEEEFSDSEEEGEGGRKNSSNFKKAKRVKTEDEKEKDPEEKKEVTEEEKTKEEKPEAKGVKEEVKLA

Take `O=C(NO)c1ccc(CNC(=O)N2CCC(N3C(=O)[C@H](c4ccccc4)[C@H]3c3ccccc3)CC2)cc1` (racemic): the 50% inhibitory concentration (IC50) on Histone deacetylase 1 turned out to be 4200 nM; at Histone deacetylase 8 it was 42 nM. Besides, the Ratio IC50 came to 2 in the data set filed under Homo sapiens [1] and 100 in the data set listed under Homo sapiens [2]. The inhibition entry in data set [3] is “Active”. The outcome in the data set with HCT-116, with U-937, in the data set on Danio rerio [9] and in the data set on Danio rerio [11] was Active. In data set [4], this compound gave a solubility at 24 h of 70 µM (≈ 34.9 µg/mL). The remaining at 24 h in data set [5] was 73%. The CLH came to 35.38 µL/min in data set [6] and 8.43 µL/min in data set [8]. Further, in data set [7], the half-life at 5 µM stood at 1.43 h. The Activity entry in data set [10] is on record as “Non-Toxic”.
As to `O=C(NO)c1ccc(CNC(=O)N2CCC(N3CC(c4ccccc4)(c4ccccc4)C3=O)CC2)cc1`, the results for the IC50 on Histone deacetylase 1 and at Histone deacetylase 8 were 4300 nM and 99 nM, respectively. Also, the Ratio IC50 turned out to be 29 in the data set filed under Homo sapiens [1] and 43 in the data set filed under Homo sapiens [2]. Moreover, in data set [3], the inhibition result is “Active”. Moreover, the result with HCT-116, in the data set on U-937, with Danio rerio [9] and with Danio rerio [11] was Active. Also, the solubility at 24 h in [4] was 10 µM (≈ 4.99 µg/mL). Moreover, the remaining at 24 h in [5] came to 75%. Moreover, the CLH in [6] is 33.63 µL/min; in data set [8] it was 7.39 µL/min. In addition, in data set [7], the half-life at 5 µM amounted to 1.63 h. Also, the Activity result in [10] is “Non-Toxic”.
On to `O=C(NO)c1ccc(CC(=O)N2CCC(N3CC(c4ccccc4)(c4ccccc4)C3=O)CC2)cc1`, for which the 50% inhibitory concentration (IC50) on Histone deacetylase 1 was 9700 nM; on Histone deacetylase 8, 113 nM. Moreover, the values for the Ratio IC50 in the data set listed under Homo sapiens [1] and in the data set listed under Homo sapiens [2] were 1 and 86, respectively. The inhibition entry in data set [3] was “Active”. Further, the outcome in the data set on HCT-116 and with U-937 was Active.

As usually defined, the IC50 is the concentration that inhibits the measured activity by half. Broadly, the solubility is the concentration that dissolves in the medium under given conditions. A low value points to a poorly soluble substance. What is called half-life is the time in which the quantity being followed falls by half.
